According to ChEMBL document CHEMBL1671867, “Novel polymyxin derivatives carrying only three positive charges are effective antibacterial agents” (Antimicrob Agents Chemother, 2008):
pIC50: −log10 of the molar value. In brackets after ≈: the same amount, converted by molar mass. Bridge positions count the residues as written; N and C are the ends. Square brackets hold non-standard residues; d marks the D form. Peptide text beside a SMILES is read from it. * marks the point of attachment. Decanoyl = CCCCCCCCCC(=O)*; Octanoyl = CCCCCCCC(=O)*; Dab = NCC[C@H](N)C(=O)O; Abu = CC[C@H](N)C(=O)O

Experiments:
[1] = system: Escherichia coli; test: Antibacterial activity against Escherichia coli IH3080 assessed as growth inhibition at 10 ug after 18 hrs by […] in presence of 1 ug/ml rifampin; type: functional
[2] = system: Escherichia coli; test: Antibacterial activity against Escherichia coli IH3080 assessed as growth inhibition at 10 ug after 18 hrs by […]; type: functional
[3] = Inhibition of [3H]gentamicin binding to brush border membrane of renal cortex
Method in brief: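 Brush border membrane vesicles prepared from male albino rat renal cortex by Mg2+-EGTA precipitation. Incubated with 20 μM [3H]gentamicin in 10 mM HEPES pH 7.5 with 300 mM mannitol, with or without compound, 60 min at 4°C. Then filtered, washed, and bound radioactivity counted by scintillation. IC50 fitted with the Hill equation.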

[4] = system: Klebsiella oxytoca; test: Antibacterial activity against Klebsiella oxytoca ATCC 13182 by CLSI M7-A7 agar dilution method; type: functional
Method in brief: (§1)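 Agar dilution on Mueller-Hinton agar with test substance at 0.25 to 32 μg/ml in twofold steps. Spots of about 10^4 CFU applied with a multipoint inoculator.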

[5] = system: Pseudomonas aeruginosa; test: Antibacterial activity against Pseudomonas aeruginosa ATCC 27853 by CLSI M7-A7 agar dilution method; type: functional; method in brief: as §1
[6] = system: Escherichia coli; test: Antibacterial activity against Escherichia coli by CLSI M7-A7 agar dilution method; type: functional; method in brief: as §1
[7] = system: Acinetobacter baumannii; test: Antibacterial activity against Acinetobacter baumannii ATCC 19606 by CLSI M7-A7 agar dilution method; type: functional
[8] = system: Acinetobacter baumannii; test: Antibacterial activity against Acinetobacter baumannii by CLSI M7-A7 agar dilution method; type: functional
[9] = system: Escherichia coli; test: Antibacterial activity against Escherichia coli SC 9253 by CLSI M7-A7 agar dilution method; type: functional; method in brief: as §1
[10] = system: Escherichia coli; test: Antibacterial activity against Escherichia coli SC 9252 by CLSI M7-A7 agar dilution method; type: functional
[11] = system: Staphylococcus aureus; test: Antibacterial activity against Staphylococcus aureus ATCC 25923 by CLSI M7-A7 agar dilution method; type: functional; method in brief: as §1
[12] = system: Serratia marcescens; test: Antibacterial activity against Serratia marcescens ATCC 8100 by CLSI M7-A7 agar dilution method; type: functional; method in brief: as §1
[13] = system: Klebsiella pneumoniae; test: Antibacterial activity against Klebsiella pneumoniae CCUG45421 by CLSI M7-A7 agar dilution method; type: functional; method in brief: as §1
[14] = system: Enterobacter cloacae; test: Antibacterial activity against Enterobacter cloacae CCUG52947 by CLSI M7-A7 agar dilution method; type: functional
[15] = system: Klebsiella pneumoniae; test: Antibacterial activity against Klebsiella pneumoniae by CLSI M7-A7 agar dilution method; type: functional; method in brief: as §1
[16] = system: Candida albicans; test: Antibacterial activity against Candida albicans ATCC 28366 by CLSI M7-A7 agar dilution method; type: functional
[17] = system: Klebsiella oxytoca; test: Antibacterial activity against Klebsiella oxytoca CCUG51683 by CLSI M7-A7 agar dilution method; type: functional; method in brief: as §1
[18] = system: Enterobacter cloacae; test: Antibacterial activity against Enterobacter cloacae by CLSI M7-A7 agar dilution method; type: functional
[19] = system: Enterobacter cloacae; test: Antibacterial activity against Enterobacter cloacae ATCC 23355 by CLSI M7-A7 agar dilution method; type: functional
[20] = system: Escherichia coli; test: Antibacterial activity against Escherichia coli ATCC […] by CLSI M7-A7 agar dilution method; type: functional
[21] = system: Escherichia coli; test: Antibacterial activity against Escherichia coli IH3080 by CLSI M7-A7 agar dilution method; type: functional
[22] = system: Citrobacter freundii; test: Antibacterial activity against Citrobacter freundii ATCC 8090 by CLSI M7-A7 agar dilution method; type: functional

## CCCCCCCC(=O)N[C@H](C(=O)N[C@@H](CC)C(=O)N[C@H]1CCNC(=O)[C@H]([C@@H](C)O)NC(=O)[C@H](CCN)NC(=O)[C@H](CC)NC(=O)[C@H](CC(C)C)NC(=O)[C@@H](Cc2ccccc2)NC(=O)[C@H](CCN)NC1=O)[C@@H](C)O (Octanoyl-T[Abu][Dab][Dab][dF]L[Abu][Dab]T; lactam 3-C)
[1]
  inhibition zone (IZ): 10 mm2
[2]
  inhibition zone (IZ): 0 mm2

## POLYMYXIN B
[3]
  pIC50: 4.41

## GENTAMICIN
[3]
  pIC50: 4.04

## CCCCCCCC(=O)N[C@@H](CCN)C(=O)N[C@H](C(=O)N[C@@H](CCN)C(=O)N[C@H]1CCNC(=O)[C@H]([C@@H](C)O)NC(=O)[C@H](CC)NC(=O)[C@H](CCN)NC(=O)[C@H](CC(C)C)NC(=O)[C@@H](Cc2ccccc2)NC(=O)[C@H](CC)NC1=O)[C@@H](C)O (Octanoyl-[Dab]T[Dab][Dab][Abu][dF]L[Dab][Abu]T; lactam 4-C)
[1]
  inhibition zone (IZ): 10 mm2
[2]
  inhibition zone (IZ): 0 mm2

## CCCCCCCC(=O)N[C@H](C(=O)N[C@@H](CC(N)=O)C(=O)N[C@H]1CCNC(=O)[C@H]([C@@H](C)O)NC(=O)[C@H](CCN)NC(=O)[C@H](CCN)NC(=O)[C@H](CC(C)C)NC(=O)[C@H](Cc2ccccc2)NC(=O)[C@H](CCN)NC1=O)[C@@H](C)O (Octanoyl-TN[Dab][Dab]FL[Dab][Dab]T; lactam 3-C)
[1]
  inhibition zone (IZ): 180 mm2
[2]
  inhibition zone (IZ): 10 mm2

## CCCCCCCC(=O)N[C@H](C(=O)N[C@@H](CC)C(=O)N[C@H]1CCNC(=O)[C@H]([C@@H](C)O)NC(=O)[C@H](CCN)NC(=O)[C@H](CCN)NC(=O)[C@H](CC(C)C)NC(=O)[C@@H](Cc2ccccc2)NC(=O)[C@H](CCN)NC1=O)[C@@H](C)O (Octanoyl-T[Abu][Dab][Dab][dF]L[Dab][Dab]T; lactam 3-C)
[1]
  inhibition zone (IZ): 194 mm2
[4]
  MIC: 32 µg/mL (≈ 29.8 µM)
[5]
  MIC: > 32 µg/mL
[6]
  MIC: > 16 µg/mL
[7]
  MIC: > 32 µg/mL
[8]
  MIC: > 32 µg/mL
[9]
  MIC: > 32 µg/mL
[10]
  MIC: > 32 µg/mL
[11]
  MIC: > 32 µg/mL
[2]
  inhibition zone (IZ): 32 mm2
[12]
  MIC: > 32 µg/mL
[13]
  MIC: > 32 µg/mL
[14]
  MIC: > 32 µg/mL
[15]
  MIC: > 32 µg/mL
[16]
  MIC: > 32 µg/mL
[17]
  MIC: 32 µg/mL (≈ 29.8 µM)
[18]
  MIC: > 32 µg/mL
[19]
  MIC: 32 µg/mL (≈ 29.8 µM)
[20]
  MIC: > 32 µg/mL
[21]
  MIC: > 32 µg/mL
[22]
  MIC: 16 µg/mL (≈ 14.9 µM)

## CCCCCCCCCC(=O)N[C@H](C(=O)N[C@H](CO)C(=O)N[C@H]1CCNC(=O)[C@H]([C@@H](C)O)NC(=O)[C@H](CCN)NC(=O)[C@H](CCN)NC(=O)[C@H](CC(C)C)NC(=O)[C@@H](Cc2ccccc2)NC(=O)[C@H](CCN)NC1=O)[C@@H](C)O (Decanoyl-T[dS][Dab][Dab][dF]L[Dab][Dab]T; lactam 3-C)
[1]
  inhibition zone (IZ): 150 mm2
[4]
  MIC: 2 µg/mL (≈ 1.81 µM)
[5]
  MIC: 4 µg/mL (≈ 3.62 µM)
[6]
  MIC: 1 µg/mL (≈ 0.906 µM)
[7]
  MIC: 4 µg/mL (≈ 3.62 µM)
[8]
  MIC: 2 µg/mL (≈ 1.81 µM)
[9]
  MIC: 16 µg/mL (≈ 14.5 µM)
[10]
  MIC: 8 µg/mL (≈ 7.24 µM)
[11]
  MIC: > 32 µg/mL
[2]
  inhibition zone (IZ): 130 mm2
[12]
  MIC: > 32 µg/mL
[13]
  MIC: 4 µg/mL (≈ 3.62 µM)
[14]
  MIC: 2 µg/mL (≈ 1.81 µM)
[15]
  MIC: 2 µg/mL (≈ 1.81 µM)
[16]
  MIC: > 32 µg/mL
[17]
  MIC: 2 µg/mL (≈ 1.81 µM)
[18]
  MIC: 2 µg/mL (≈ 1.81 µM)
[19]
  MIC: 2 µg/mL (≈ 1.81 µM)
[20]
  MIC: 2 µg/mL (≈ 1.81 µM)
[21]
  MIC: 2 µg/mL (≈ 1.81 µM)
[22]
  MIC: 2 µg/mL (≈ 1.81 µM)

## CCCCCCCC(=O)N[C@H](C(=O)N[C@H](CO)C(=O)N[C@H]1CCNC(=O)[C@H]([C@@H](C)O)NC(=O)[C@H](CCN)NC(=O)[C@H](CCN)NC(=O)[C@H]([C@@H](C)O)NC(=O)[C@H](Cc2ccccc2)NC(=O)[C@H](CCN)NC1=O)[C@@H](C)O
[1]
  inhibition zone (IZ): 190 mm2
[2]
  inhibition zone (IZ): 172 mm2

## CCCCCCCC(=O)N[C@H](C(=O)N[C@@H](C(=O)N[C@H]1CCNC(=O)[C@H]([C@@H](C)O)NC(=O)[C@H](CCN)NC(=O)[C@H](CCN)NC(=O)[C@H]([C@@H](C)O)NC(=O)[C@H](Cc2ccccc2)NC(=O)[C@H](CCN)NC1=O)[C@@H](C)O)[C@@H](C)O
[1]
  inhibition zone (IZ): 250 mm2
[2]
  inhibition zone (IZ): 200 mm2

## CCCCCCCC(=O)N[C@@H](C)C(=O)N[C@H](C(=O)N[C@H](CO)C(=O)N[C@H]1CCNC(=O)[C@H]([C@@H](C)O)NC(=O)[C@H](CCN)NC(=O)[C@H](CCN)NC(=O)[C@H](CC(C)C)NC(=O)[C@H](Cc2ccccc2)NC(=O)[C@H](CCN)NC1=O)[C@@H](C)O
[1]
  inhibition zone (IZ): 200 mm2
[2]
  inhibition zone (IZ): 160 mm2
